# Measurements taken from paper PMC5766731 (Clinical Pharmacokinetics, 2017).
# Columns and labels:
# [1] = Part II multiple ascending-dose pharmacokinetics; type: in vivo, human; conditions: for t max / AUCt / AUC∞ / Accumulation Index / C max / CL / V z/F_obs / t ½ / λz: part II, N 6; for t max: mean (range) per footnote; for AUCt / AUC∞ / Accumulation Index / C max / CL / V z/F_obs / t ½ / λz: mean ± SD
# Summary of the method: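 Four panels of eight (six drug, two placebo) were dosed orally, fasted, with 100, 150, 200 or 300 mg on Days 1, 3 and 5. Blood was taken pre-dose and at 0.5–36 h after the Day 1 and Day 5 doses, pre-dose and 12, 24 and 36 h after Day 3, and 48 and 72 h after Day 5. Diluted-blood LC-MS/MS (LLOQ 2 ng/mL). Accumulation index was derived.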
# [2] = Part I urinary recovery of ZYAN1; type: in vivo, human; conditions: for Amount recovered [mean ± SD] / Percentage recovered [mean ± SD]: urine, part I
# Summary of the method: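 Urine collected pre-dose and over 0–12, 12–24, 24–36 and 36–48 h: after the single dose (10–300 mg, part I) or after each alternate-day dose on Days 1, 3 and 5 (part II). Total volume recorded; 5 mL aliquots stored at –80 ± 10 °C. Acetonitrile precipitation and LC-MS/MS with analog internal standard, urine calibration 2–5000 ng/mL, LLOQ 2 ng/mL. Amount and percentage of dose recovered calculated.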
# [3] = Part III safety assessment; type: in vivo, human
# Summary of the method: (§1)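 Safety monitored under ICH-GCP in each part (single 10–300 mg; alternate-day 100–300 mg; 150 mg fasted/fed crossover). Assessments: adverse events coded with MedDRA version 18.0, clinical examinations, frequent vital signs, 12-lead ECGs, clinical laboratory tests, and continuous ECG for 24 h post-dose in parts I and II. Post-dose vs baseline compared by paired two-sided t test, α = 0.05.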
# Part I safety assessment = type: in vivo, human
# Summary of the method: as §1
# [4] = tested on: serum erythropoietin (EPO), hemoglobin, hematocrit, reticulocyte count; assay: Part III pharmacodynamics; type: in vivo, human; conditions: single 150 mg
# Summary of the method: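 Serum EPO, hemoglobin, hematocrit and reticulocyte count were measured in blood taken before and after oral dosing. Regimens: part I single fasted doses 10–300 mg vs placebo; part II 100–300 mg on Days 1, 3, 5 vs placebo; part III single 150 mg, fasted vs fed, men and women. EPO expressed baseline-corrected. Post-dose vs baseline compared by paired two-sided t test, α = 0.05.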
# [5] = rats, 1-month toxicity study; cited from earlier work
# [6] = 100 mg oral on Days 1, 3, 5, Day 1
# [7] = 100 mg oral on Days 1, 3, 5, Day 5
# [8] = 150 mg oral on Days 1, 3, 5, Day 1
# [9] = 150 mg oral on Days 1, 3, 5, Day 5
# [10] = 200 mg oral on Days 1, 3, 5, Day 1
# [11] = 200 mg oral on Days 1, 3, 5, Day 5
# [12] = 300 mg oral on Days 1, 3, 5, Day 1
# [13] = 300 mg oral on Days 1, 3, 5, Day 5
structure (smiles),measurement,setting,value
O=C(O)CNC(=O)c1c(O)c2ccccc2n(OCC2CC2)c1=O [ZYAN1],"median t max, range","[1]; 100, 150, 200, 300 mg, first or fifth day of dosing",1.5 to 3.0 h
same,accumulation of the drug,"[1]; after first and third dose of 100, 150, 200, 300 mg, alternate-day dosing",no accumulation of the drug was observed
same,mean terminal t ½,[1]; in vivo,approximately 10 h
same,t max,[1]; [6],2.00 (1.00–3.00) h
same,AUCt,[1]; [6],"36,885.130 ± 11,488.927 h·ng/mL"
same,AUC∞,[1]; [6],"38,817.512 ± 13,184.682 h·ng/mL"
same,Accumulation Index,[1]; [6],1.027 ± 0.018
same,C max,[1]; [6],6549.000 ± 1567.979 ng/mL
same,CL,[1]; [6],2834.521 ± 775.188 mL/h
same,V z/F_obs,[1]; [6],"34,916.562 ± 8463.050 mL"
same,t ½,[1]; [6],8.811 ± 1.869 h
same,λz,[1]; [6],0.082 ± 0.020 h⁻¹
same,t max,[1]; [7],2.00 (1.50–2.50) h
same,AUCt,[1]; [7],"39,690.467 ± 11,051.227 h·ng/mL"
same,AUC∞,[1]; [7],"40,102.984 ± 11,276.275 h·ng/mL"
same,Accumulation Index,[1]; [7],1.106 ± 0.128
same,C max,[1]; [7],6566.667 ± 1525.703 ng/mL
same,CL,[1]; [7],2744.020 ± 798.472 mL/h
same,V z/F_obs,[1]; [7],"47,571.130 ± 18,996.205 mL"
same,t ½,[1]; [7],12.968 ± 6.654 h
same,λz,[1]; [7],0.065 ± 0.029 h⁻¹
same,t max,[1]; [8],1.50 (1.00–3.50) h
same,AUCt,[1]; [8],"59,780.215 ± 8539.865 h·ng/mL"
same,AUC∞,[1]; [8],"62,811.249 ± 10,222.543 h·ng/mL"
same,Accumulation Index,[1]; [8],1.025 ± 0.026
same,C max,[1]; [8],8185.667 ± 1215.600 ng/mL
same,CL,[1]; [8],2487.695 ± 399.669 mL/h
same,V z/F_obs,[1]; [8],"29,315.063 ± 6213.656 mL"
same,t ½,[1]; [8],8.390 ± 2.431 h
same,λz,[1]; [8],0.088 ± 0.025 h⁻¹
same,t max,[1]; [9],1.75 (0.50–3.00) h
same,AUCt,[1]; [9],"65,307.036 ± 9629.912 h·ng/mL"
same,AUC∞,[1]; [9],"65,706.064 ± 9748.640 h·ng/mL"
same,Accumulation Index,[1]; [9],1.043 ± 0.026
same,C max,[1]; [9],8657.000 ± 1190.575 ng/mL
same,CL,[1]; [9],2398.514 ± 378.402 mL/h
same,V z/F_obs,[1]; [9],"34,943.264 ± 6986.821 mL"
same,t ½,[1]; [9],10.205 ± 2.013 h
same,λz,[1]; [9],0.070 ± 0.015 h⁻¹
same,t max,[1]; [10],2.00 (1.50–3.50) h
same,AUCt,[1]; [10],"85,040.673 ± 12,019.503 h·ng/mL"
same,AUC∞,[1]; [10],"88,180.063 ± 13,633.711 h·ng/mL"
same,Accumulation Index,[1]; [10],1.017 ± 0.019
same,C max,[1]; [10],"13,203.333 ± 2762.033 ng/mL"
same,CL,[1]; [10],2344.752 ± 361.388 mL/h
same,V z/F_obs,[1]; [10],"25,167.492 ± 5973.588 mL"
same,t ½,[1]; [10],7.573 ± 2.103 h
same,λz,[1]; [10],0.097 ± 0.024 h⁻¹
same,t max,[1]; [11],1.75 (0.50–2.50) h
same,AUCt,[1]; [11],"77,994.986 ± 21,218.895 h·ng/mL"
same,AUC∞,[1]; [11],"78,368.940 ± 21,616.249 h·ng/mL"
same,Accumulation Index,[1]; [11],1.033 ± 0.018
same,C max,[1]; [11],"12,388.333 ± 1607.376 ng/mL"
same,CL,[1]; [11],2758.333 ± 677.108 mL/h
same,V z/F_obs,[1]; [11],"36,889.057 ± 5339.335 mL"
same,t ½,[1]; [11],9.534 ± 1.467 h
same,λz,[1]; [11],0.074 ± 0.012 h⁻¹
same,t max,[1]; [12],3.00 (1.50–3.500) h
same,AUCt,[1]; [12],"118,269.238 ± 28,910.037 h·ng/mL"
same,AUC∞,[1]; [12],"123,020.455 ± 32,873.290 h·ng/mL"
same,Accumulation Index,[1]; [12],1.017 ± 0.011
same,C max,[1]; [12],"19,286.667 ± 4086.434 ng/mL"
same,CL,[1]; [12],2608.681 ± 641.704 mL/h
same,V z/F_obs,[1]; [12],"29,476.605 ± 6045.099 mL"
same,t ½,[1]; [12],7.968 ± 1.106 h
same,λz,[1]; [12],0.088 ± 0.011 h⁻¹
same,t max,[1]; [13],1.75 (1.00–2.00) h
same,AUCt,[1]; [13],"105,472.355 ± 19,487.237 h·ng/mL"
same,AUC∞,[1]; [13],"105,772.678 ± 19,542.028 h·ng/mL"
same,Accumulation Index,[1]; [13],1.033 ± 0.022
same,C max,[1]; [13],"16,450.000 ± 3422.484 ng/mL"
same,CL,[1]; [13],2992.073 ± 697.789 mL/h
same,V z/F_obs,[1]; [13],"41,797.611 ± 17,743.925 mL"
same,t ½,[1]; [13],9.445 ± 1.819 h
same,λz,[1]; [13],0.076 ± 0.015 h⁻¹
same,"urinary excretion of intact ZYAN1, average",[2]; healthy subjects,36%
same,Amount recovered [mean ± SD],[2]; single oral dose 10 mg,3.63 ± 1.02 mg
same,Percentage recovered [mean ± SD],[2]; single oral dose 10 mg,36.270 ± 10.245%
same,Amount recovered [mean ± SD],[2]; single oral dose 25 mg,9.45 ± 1.76 mg
same,Percentage recovered [mean ± SD],[2]; single oral dose 25 mg,37.798 ± 7.059%
same,Amount recovered [mean ± SD],[2]; single oral dose 50 mg,18.99 ± 3.36 mg
same,Percentage recovered [mean ± SD],[2]; single oral dose 50 mg,37.995 ± 6.718%
same,Amount recovered [mean ± SD],[2]; single oral dose 100 mg,41.13 ± 12.06 mg
same,Percentage recovered [mean ± SD],[2]; single oral dose 100 mg,41.130 ± 12.064%
same,Amount recovered [mean ± SD],[2]; single oral dose 150 mg,56.23 ± 17.26 mg
same,Percentage recovered [mean ± SD],[2]; single oral dose 150 mg,37.485 ± 11.508%
same,Amount recovered [mean ± SD],[2]; single oral dose 200 mg,62.83 ± 18.11 mg
same,Percentage recovered [mean ± SD],[2]; single oral dose 200 mg,31.417 ± 9.056%
same,Amount recovered [mean ± SD],[2]; single oral dose 300 mg,82.66 ± 39.25 mg
same,Percentage recovered [mean ± SD],[2]; single oral dose 300 mg,27.555 ± 13.083%
same,Adverse events (Test),[3]; Food and sex effect 150 mg panel,"Palpitation, cellulitis, back pain, musculoskeletal pain, head discomfort, headache (2), folliculitis, cellulitis"
same,total AEs reported,"[3]; part III crossover, 150 mg",11
same,Adverse events (Test),Part I safety assessment; SAD 25 mg panel,"Rhinorrhea, right lower wisdom tooth pain, sore throat"
same,Adverse events (Test),Part I safety assessment; SAD 50 mg panel,"Dizziness, headache, chest pain, Diarrhea, upper respiratory tract infection"
same,Adverse events (Test),Part I safety assessment; SAD 100 mg panel,"Dizziness, headache, lethargy, nausea, throat irritation, increase in AST, hyperkalemia"
same,Adverse events (Test),Part I safety assessment; SAD 200 mg panel,Back pain
same,drug-related serious adverse events,Part I safety assessment; all study parts,No drug-related serious adverse events were reported
same,severity of AEs possibly related to study treatment,Part I safety assessment; part I,grade 1
same,subjects with AEs possibly related to study treatment,"Part I safety assessment; part I, nine AEs in six subjects, placebo 21%",14%
same,tolerability,Part I safety assessment; single and multiple oral ascending doses,well-tolerated
same,"mean serum EPO concentrations, fasted vs fed",[4],no apparent difference
same,"mean serum EPO concentrations, male vs female subjects",[4]; fasted or fed,no apparent difference
same,maximum tolerated dose (MTD),[5],60 mg/kg
